Test results taken from paper PMC8760168 (Current drug metabolism, 2021).
Several values for one entry are separate records, joined by “and”; a condition that tells them apart may be missing. Equal values may be shown once.

How the values were obtained:
[1] = four hours; cited from earlier work
[2] = Quantification of MIDD0301 and MIDD0301 metabolites in urine and feces; format: in vivo, Swiss Webster mice; conditions: for Feces & Urine (%) 0-48 hours / Feces (%) 0-24 hours / Feces (%) 24-48 hours / Urine (%) 0-24 hours / Urine (%) 24-48 hours: % of moles of MIDD0301 administered
Procedure, shortened: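 Seven-week-old female mice housed singly in metabolic cages; n = 3 per route. Dosing: oral 750 μg, IP 750 μg (50% propylene glycol/PBS) or IV 250 μg (PBS). Urine and feces collected at 0–24 and 24–48 h and stored at −20°C. Extracted with internal standards, ultrafiltered, then C18 LC-MS/MS with positive MRM against synthesized-standard calibration curves. Reported as % of moles administered.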

[3] = Phase I microsomal stability assay, mouse liver microsomes; format: in vitro ADME; conditions: NADPH, 10 μM, 0.5 mg/mL protein, two hours
Procedure, shortened: (§1)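 Test compound at 10 μM in phosphate buffer pH 7.4 with NADPH regenerating system, preincubated 5 min at 37°C. Started with dog, mouse or rat liver microsomes or human liver fraction (0.5 mg/mL protein).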

[4] = Phase II stability assay, glucosidation, mouse liver S9; format: in vitro ADME; conditions: mouse liver S9, UDP-Glc
Procedure, shortened: (§2)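 Glucosidation: test compound 10 μM in phosphate buffer pH 7.4 with UDP-glucose, gluco-1,5-lactone, MgCl2 and alamethicin, 37°C. Started with mouse liver or kidney S9 (0.5 mg/mL protein). Sampled 0–120 min; long assay (kidney) sampled 1–24 h. Quenched in acetonitrile with internal standard, then LC-MS/MS. t1/2 from ln area ratio. Long assay: first-order k from glucoside area ratio. Two independent assays, triplicate.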

[5] = Phase I microsomal stability assay, dog liver microsomes; format: in vitro ADME; conditions: NADPH, 10 μM, 0.5 mg/mL protein, two hours
Procedure, shortened: as §1

[6] = Pharmacokinetic studies in mice; format: in vivo, Swiss Webster mice
Procedure, shortened: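 Six-week-old female mice given 25 mg/kg by gavage (2% PEG in 2% aqueous HPMC), 25 mg/kg IP (50% propylene glycol/50% PBS pH 7.2) or 1 mg/kg tail vein (PBS pH 7.2). Blood, lung and non-perfused brain taken at 10–1,440 min, n = 4 (oral, IP) or 8 (IV). Methanol extraction with internal standard, then LC-MS/MS. Two-compartment model; half-lives from elimination rates.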

[7] = neutral pH; cited from earlier work
[8] = repeated high dose exposure in rodents; cited from earlier work
[9] = Phase II stability assay, glucuronidation, human liver S9; format: in vitro ADME; conditions: human liver S9, UDP-GlcUA, alamethicin, saccharolactone, 10 μM
Procedure, shortened: (§3)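 Glucuronidation: test compound 10 μM in phosphate buffer pH 7.4 with UDP-glucuronic acid, saccharic-1,4-lactone, MgCl2 and alamethicin, 37°C. Started with human or mouse liver S9 (0.5 mg/mL protein). Short assay sampled 0–120 min; long assay (mouse) sampled 1–24 h. Quenched in acetonitrile with internal standard, then LC-MS/MS. t1/2 from ln area ratio. Long assay: first-order k from glucuronide area ratio. Two independent assays, triplicate.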

[10] = Phase I microsomal stability assay, rat liver microsomes; format: in vitro ADME; conditions: NADPH, 10 μM, 0.5 mg/mL protein, two hours
Procedure, shortened: as §1

GABAA receptors = conditions: read-out: receptor affinity (EC50); no reference given; cited from earlier work
[11] = Imaging mass spectrometry of lung after oral administration; format: in vivo, Swiss Webster mice; conditions: 25 mg/kg oral, lungs harvested after 1 h, 50 μm resolution
Procedure, shortened: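 Female Swiss Webster mice dosed orally. Lungs excised, frozen briefly on dry-ice vapour, stored at −80°C, then equilibrated to −20°C for 30 min. 20-micron cryosections thaw-mounted, rinsed with 0.1% TFA and dried 1 h. 2,5-Dihydroxyacetophenone matrix (50 mg/mL) sprayed in layers. MALDI-TOF/TOF in reflectron MS/MS mode, transitions m/z 416>372 and 416>331.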

[12] = cited from earlier work
[13] = Phase I microsomal stability assay, human liver fraction; format: in vitro ADME; conditions: NADPH, 10 μM, 0.5 mg/mL protein, two hours
Procedure, shortened: as §1

[14] = Phase II stability assay, glucosidation, mouse kidney S9; format: in vitro ADME; conditions: mouse kidney S9, UDP-Glc
Procedure, shortened: as §2

[15] = Phase II stability assay, glucuronidation, mouse liver S9; format: in vitro ADME
Procedure, shortened: as §3

CYP3A4 = CYP3A4 (Homo sapiens, UniProt P08684); assay: CYP3A4 inhibition assay; conditions: recombinant CYP3A4, fluorescent substrate
Chain of CYP3A4 (P08684 whole entry): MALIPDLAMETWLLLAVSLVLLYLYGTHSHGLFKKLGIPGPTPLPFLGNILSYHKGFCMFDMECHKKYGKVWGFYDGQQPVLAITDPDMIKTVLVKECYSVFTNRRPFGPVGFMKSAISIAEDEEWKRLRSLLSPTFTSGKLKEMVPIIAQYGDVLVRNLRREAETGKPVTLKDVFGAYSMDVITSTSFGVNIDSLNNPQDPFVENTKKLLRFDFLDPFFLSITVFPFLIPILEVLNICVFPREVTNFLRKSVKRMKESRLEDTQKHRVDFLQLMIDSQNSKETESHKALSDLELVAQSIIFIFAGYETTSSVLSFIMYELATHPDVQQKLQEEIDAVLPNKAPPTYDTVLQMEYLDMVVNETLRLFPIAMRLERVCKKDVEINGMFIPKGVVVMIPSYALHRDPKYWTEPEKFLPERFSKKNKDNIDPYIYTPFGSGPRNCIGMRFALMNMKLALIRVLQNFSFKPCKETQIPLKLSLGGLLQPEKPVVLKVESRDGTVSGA

C#Cc1ccc2c(c1)C(c1ccccc1F)=N[C@H](C)c1c(C(=O)NC)ncn1-2 [MP-III-022]
metabolic stability [1]: stable

C[C@H]1N=C(c2ccccc2F)c2cc(Br)ccc2-n2cnc(C(=O)O)c21 [MIDD0301]
Feces & Urine (%) 0-48 hours ([2]; IP, 750 μg): 43.9 ± 6.24% | Feces (%) 0-24 hours ([2]; IP, 750 μg): 43.2% and 43.2 ± 5.9% | Feces (%) 24-48 hours ([2]; IP, 750 μg): 0.3 ± 0.1% | Urine (%) 0-24 hours ([2]; IP, 750 μg): 0.3% and 0.3 ± 0.2% | Urine (%) 24-48 hours ([2]; IP, 750 μg): 0.1 ± 0.04% | Feces & Urine (%) 0-48 hours ([2]; IV, 250 μg): 32% and 32.0 ± 3.7% | Feces (%) 0-24 hours ([2]; IV, 250 μg): 30.4% and 30.4 ± 3.4% | Feces (%) 24-48 hours ([2]; IV, 250 μg): 1.2 ± 0.2% | Urine (%) 0-24 hours ([2]; IV, 250 μg): 0.4% and 0.4 ± 0.1% | Urine (%) 24-48 hours ([2]; IV, 250 μg): <LOD | Feces & Urine (%) 0-48 hours ([2]; oral, 750 μg): 55.1% and 55.1 ± 5.7% | Feces (%) 0-24 hours ([2]; oral, 750 μg): 54.3% and 54.3 ± 5.2% | Feces (%) 24-48 hours ([2]; oral, 750 μg): 0.7% and 0.7 ± 0.4% | Urine (%) 0-24 hours ([2]; oral, 750 μg): 0.1% and 0.1 ± 0.01% | Urine (%) 24-48 hours ([2]; oral, 750 μg): <LOD | bioavailability ([2]; oral, from unconjugated MIDD0301 excreted, 32% IV versus 55.1% oral): ≤ 77% | metabolic conversion of MIDD0301 [3]: not observed | conversion of MIDD0301 (glucosidation) [4]: did not observe conversion | metabolic conversion of MIDD0301 [5]: not observed | half-lives ([6]; 1 mg/kg IV tail vein injection, blood, lung, brain): 1 to 2 h | tolerability of tail vein injection ([6]; 1 mg/kg IV, aqueous solution): well-tolerated without signs of irritation | signs of toxicity ([6]; 25 mg/kg IP, throughout the study): no signs of toxicity | blood concentration after 24 h ([6]; 25 mg/kg oral): 12 nM | brain concentration after 24 h ([6]; 25 mg/kg oral): less than 3 nM | lung concentration after 24 h ([6]; 25 mg/kg oral): less than 3 nM | tmax ([6]; 25 mg/kg oral gavage): 20 min | brain concentration as % of the corresponding blood concentrations ([6]; 25 mg/kg oral, non-perfused brains): less than 7% | half-lives for blood and lung ([6]; 25 mg/kg oral, based on calculated elimination rates, two compartment model): 4 to 5 h | drug half-life in blood, lung, and brain ([6]; IP administration): 4 to 6 h | drug half-life in blood, lung, and brain ([6]; oral administration): 4 to 6 h | aqueous solubility [7]: high | adverse effects [8]: did not cause any adverse effects | half-life, conversion to glucuronide [9]: 240 min | metabolic conversion of MIDD0301 [10]: not observed | EC50 (GABAA receptors): 72 nM | spatial distribution in mouse lung (IMS) [11]: uniform distribution | brain absorption [12]: very little | central nervous system effects ([12]; high single or repeated dosing): no observed central nervous system effects | metabolic conversion of MIDD0301 [13]: not observed | reaction rate, formation of MIDD0301 glucoside [14]: 0.0038 min⁻¹ | half-life, glucosidation ([14]; 10 μM): 296 min | half-life, conversion to glucuronide ([15]; mouse liver S9, UDP-GlcUA, alamethicin, saccharolactone, 10 μM): 143 min | reaction rate, formation of MIDD0301 glucuronide (first order kinetics) ([15]; mouse liver S9, monitored for 8 h): 0.0042 min⁻¹ | % inhibition of CYP3A4 activity (CYP3A4; 10 μM): less than 1%

Cc1c(O)cccc1C(=O)N[C@@H](CSc1ccccc1)[C@H](O)CN1C[C@H]2CCCC[C@H]2C[C@H]1C(=O)NC(C)(C)C [nelfinavir, reference compound]
inhibition of CYP3A4 activity (CYP3A4; 100 μM): completely inhibited

C#Cc1ccc2c(c1)C(c1ccccc1F)=N[C@H](C)c1c(C(=O)OCC)ncn1-2 [SH-053-2’F-R-CH3]
metabolic stability [1]: metabolized fully within four hours
